Experimental data published in ChEMBL document CHEMBL1156215, “Homoisoflavonoid derivatives from the roots of Ophiopogon japonicus and their in vitro anti-inflammation activity” (Bioorg Med Chem Lett, 2010).

Assays:
[1] = Cytotoxicity against human BEAS2B cells at 25 uM after 48 hrs by MTT assay; assay type: cell-based; details: beas-2b
In short: (§1)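 BEAS-2B viability by MTT after 48 h exposure to compound, with or without IL-4.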

BEAS-2B [2] = test: Antiinflammatory activity in human BEAS2B cells assessed as inhibition of IL4-induced eotaxin production after 48 hrs by ELISA treated 2 hrs before IL4 challenge; assay type: functional, cell-based
In short: (§2)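 BEAS-2B cells in RPMI-1640 with 10% FBS at 37 °C, 5% CO2, plated at 5 × 10^5/mL, switched to serum-free RPMI at 80% confluence. Pretreated 2 h with compound (1.0–25.0 μM), then IL-4 (20 ng/mL) alone. Supernatant eotaxin measured by sandwich ELISA after 48 h. Values are the mean of three experiments.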

[3] = Cytotoxicity against human BEAS2B cells at 25 uM after 48 hrs by MTT assay in the presence of IL4; assay type: cell-based; details: beas-2b; in short: as §1
[4] = Antiinflammatory activity in human BEAS2B cells assessed as inhibition of IL4-induced eotaxin production at 25 uM after 48 hrs by ELISA treated 2 hrs before IL4 challenge; assay type: functional, BEAS-2B; in short: as §2
BEAS-2B [5] = test: Antiinflammatory activity in human BEAS2B cells assessed as inhibition of IL4 and TNF-alpha-induced eotaxin production after 48 hrs by ELISA treated 2 hrs before IL4 challenge; assay type: functional, cell-based
[6] = Antiinflammatory activity in human BEAS2B cells assessed as reduction in IL4 and TNF-alpha-induced eotaxin production at 25 uM after 48 hrs by ELISA treated 2 hrs before IL4 challenge (RVb=456.2 pg/ml)

## COc1ccc(C[C@@H]2COc3c(OC)c(O)c(C)c(O)c3C2=O)c(O)c1O [OPHIOPOGONANONE G]
[1]
  Activity: Non-toxic
BEAS-2B [2]
  Activity: Dose-dependent effect
[3]
  Activity: Non-toxic
[4]
  Activity: 30.8 pg/mL

## COc1c(C)c(O[C@@H]2O[C@H](CO)[C@@H](O)[C@H](O)[C@H]2O)c(C=O)c2c1C(=O)[C@H](Cc1ccc3c(c1)OCO3)CO2 [OPHIOPOGOSIDE B]
[1]
  Activity: Non-toxic
BEAS-2B [2]
  Activity: Dose-dependent effect
[3]
  Activity: Non-toxic
[4]
  Activity: 25.5 pg/mL

## Cc1c(O)c2c(c(C=O)c1O[C@@H]1O[C@H](CO)[C@@H](O)[C@H](O)[C@H]1O)OC[C@@H](Cc1ccc3c(c1)OCO3)C2=O [OPHIOPOGOSIDE A]
BEAS-2B [5]
  Activity: Dose-dependent effect
[1]
  Activity: Non-toxic
BEAS-2B [2]
  Activity: Dose-dependent effect
[3]
  Activity: Non-toxic
[4]
  Activity: 28.5 pg/mL

## COc1ccc2ccc(=O)oc2c1CC=C(C)C [OSTHOLE]
[6]
  Activity: 80.5 pg/mL
